ChEMBL document CHEMBL1144782, “Isoindolo[2,1-a]quinoxaline derivatives, novel potent antitumor agents with dual inhibition of tubulin polymerization and topoisomerase I” (2008)
The source made the active and inactive calls. No cut-off for these calls is given here.

Experiments:
UACC-62 = assay: Antitumor activity against human UACC62 cells; type: functional
In short: (§1)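 NCI 60-cell-line screen. Parameters were GI50 (50% net growth inhibition), TGI and LC50, each reported as –log molar concentration. Where an effect was not reached within the tested range, the highest tested concentration was used in the calculation.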

CCRF-CEM = assay: Growth inhibition of human CEM cells after 72 hrs by MTT assay; type: functional
In short: (§2)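 Growth inhibition by MTT after 72 h incubation. Resistant sublines: LoVoDoxo and MCF-7 MDR were kept in 0.1 µg/mL doxorubicin; CEMVbl-100 was selected against vinblastine. GI50 given as mean ± SEM of three independent experiments. Resistance index is resistant-line GI50 over parental GI50.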

DU-145 = assay: Antitumor activity against human DU145 cells; type: functional; conditions: Homo sapiens, DU-145; read-out: Log LC50 (the source's name) (converted)
In short: (§3)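 Run by the NCI in its in vitro disease-oriented screen of about 60 human tumour cell lines. For each line it reports pGI50 (50% net growth inhibition), pTGI (total growth inhibition) and pLC50 (50% net cell death), each as –log molar concentration. Where an effect was not reached within the tested range, the highest tested concentration was used.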

LOX IMVI = assay: Antitumor activity against human LOXIMVI cells; type: functional; in short: as §3
Tubulin (Sus scrofa) = Tubulin (Sus scrofa) (UniProt P02554+P02550); assay: Inhibition of pig brain tubulin polymerization at 5 uM
LoVo = assay: Growth inhibition of human doxorubicin-resistant LoVo cells after 72 hrs by MTT assay; type: functional; in short: as §2
Malme-3M = assay: Antitumor activity against human MALME3M cells; type: functional; in short: as §3
MCF7 [1] = assay: Antitumor activity against human MCF7 cells; type: functional; in short: as §3
Jurkat [2] = assay: Induction of apoptosis in human Jurkat cells after 24 hrs by flow cytometry; type: functional, cell-based
In short: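 Jurkat cells after 24 h exposure were stained with Annexin V-FITC plus propidium iodide. Flow cytometry used 488 nm excitation, with emission filters at 525 and 585 nm.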

NCI-H522 = assay: Antitumor activity against human NCI-H522 cells; type: functional; in short: as §3
Jurkat [3] = assay: Cell cycle arrest in human Jurkat cells assessed as accumulation at G1 phase at 250 nM after 24 hrs by flow cytometry; type: functional
In short: (§4)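 Exponentially growing Jurkat cells (5 × 105) were exposed to compound for 24 h. Cells were then fixed in ice-cold 70% ethanol, lysed with RNase A-containing buffer and stained with propidium iodide. DNA-content histograms from flow cytometry gave G1, S and G2/M fractions.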

[4] = target: DNA topoisomerase 1 (Homo sapiens) (UniProt P11387); assay: Inhibition of human topoisomerase 1-mediated relaxation of supercoiled pBR322 DNA at 200 uM by agarose gel electrophoresis
In short: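 Supercoiled pBR322 was incubated with 5 units of human topoisomerase I for 30 min at 37 °C in 50 mM Tris-HCl pH 7.8, 50 mM KCl, 10 mM MgCl2, 1 mM DTT, 1 mM EDTA, with drug 0.5–200 µM. Reactions were stopped with SDS and proteinase K, run on 1% agarose at 20 V overnight, stained with ethidium bromide, and bands quantified. Ethidium-containing gels were also run.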

Jurkat [5] = assay: Cell cycle arrest in human Jurkat cells assessed as accumulation at G1 phase at 62.5 nM after 24 hrs by flow cytometry; type: functional; in short: as §4
ACHN = assay: Antitumor activity against human ACHN cells; type: functional; in short: as §3
SK-MEL-5 = assay: Antitumor activity against human SKMEL5 cells; type: functional; in short: as §3
MCF7 [6] = assay: Resistance index, Ratio of GI50 for human multidrug-resistant MCF7 cells to GI50 for human MCF7 cells; type: functional; in short: as §2
M14 = assay: Antitumor activity against human M14 cells; type: functional; in short: as §3
HOP-92 = assay: Antitumor activity against human HOP92 cells; type: functional; in short: as §3
Jurkat [7] = assay: Cell cycle arrest in human Jurkat cells assessed as accumulation at G2/M phase at 32 nM after 24 hrs by flow cytometry; type: functional; in short: as §4
786-0 = assay: Antitumor activity against human 786-0 cells; type: functional; in short: as §3
RXF 393 = assay: Antitumor activity against human RXF393 cells; type: functional; in short: as §3
SN12C = assay: Antitumor activity against human SN12C cells; type: functional; in short: as §3
NCI-H23 = assay: Antitumor activity against human NCI-H23 cells; type: functional; in short: as §3
Jurkat [8] = assay: Cell cycle arrest in human Jurkat cells assessed as accumulation at S phase at 62.5 nM after 24 hrs by flow cytometry; type: functional; in short: as §4
KM12 = assay: Antitumor activity against human KM12 cells; type: functional; in short: as §3
Jurkat [9] = assay: Cell cycle arrest in human Jurkat cells assessed as accumulation at G2/M phase at 250 nM after 24 hrs by flow cytometry; type: functional; in short: as §4
Jurkat [10] = assay: Cell cycle arrest in human Jurkat cells assessed as accumulation at G2/M phase at 125 nM after 24 hrs by flow cytometry; type: functional; in short: as §4
SR = assay: Antitumor activity against human SR cells; type: functional; in short: as §1
SF-295 = assay: Antitumor activity against human SF295 cells; type: functional; in short: as §3
RPMI-8226 = assay: Antitumor activity against human RPMI8226 cells; type: functional; in short: as §3
Hs-578T = assay: Antitumor activity against human HS578T cells; type: functional; in short: as §3
CAKI-1 = assay: Antitumor activity against human CAKI1 cells; type: functional; in short: as §3
Jurkat [11] = assay: Cell cycle arrest in human Jurkat cells assessed as accumulation at G1 phase at 125 nM after 24 hrs by flow cytometry; type: functional; in short: as §4
BT-549 = assay: Antitumor activity against human BT549 cells; type: functional; in short: as §3
SK-OV-3 = assay: Antitumor activity against human SKOV3 cells; type: functional; in short: as §3
[12] = read-out: Log LC50 (the source's name) (converted)

Sequence of Tubulin (Sus scrofa) (P02550 whole entry, looked up): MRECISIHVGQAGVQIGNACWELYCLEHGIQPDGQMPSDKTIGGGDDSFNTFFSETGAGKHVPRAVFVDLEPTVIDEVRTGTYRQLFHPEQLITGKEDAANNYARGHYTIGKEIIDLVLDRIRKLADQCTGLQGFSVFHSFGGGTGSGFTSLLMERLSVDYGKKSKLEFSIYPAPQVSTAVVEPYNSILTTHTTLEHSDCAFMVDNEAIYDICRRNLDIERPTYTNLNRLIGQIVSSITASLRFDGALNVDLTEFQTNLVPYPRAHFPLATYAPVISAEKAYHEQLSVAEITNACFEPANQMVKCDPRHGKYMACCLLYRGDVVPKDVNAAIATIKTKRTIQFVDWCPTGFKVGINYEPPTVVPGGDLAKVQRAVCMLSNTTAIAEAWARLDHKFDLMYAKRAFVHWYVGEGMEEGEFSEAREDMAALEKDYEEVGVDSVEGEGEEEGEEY
Sequence of Tubulin (Sus scrofa) (P02554 whole entry, looked up): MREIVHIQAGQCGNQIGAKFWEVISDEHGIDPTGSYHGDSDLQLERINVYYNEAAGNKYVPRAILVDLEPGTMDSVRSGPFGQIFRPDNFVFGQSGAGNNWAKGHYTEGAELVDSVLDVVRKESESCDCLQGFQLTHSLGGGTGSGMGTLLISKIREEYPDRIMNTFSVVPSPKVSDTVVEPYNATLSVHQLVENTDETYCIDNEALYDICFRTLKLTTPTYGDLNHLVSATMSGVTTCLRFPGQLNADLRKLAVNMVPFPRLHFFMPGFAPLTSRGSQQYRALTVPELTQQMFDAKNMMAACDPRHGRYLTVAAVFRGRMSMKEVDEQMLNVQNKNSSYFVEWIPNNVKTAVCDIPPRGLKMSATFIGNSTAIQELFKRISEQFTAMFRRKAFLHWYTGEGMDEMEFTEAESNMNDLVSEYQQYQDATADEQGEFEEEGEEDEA
Sequence of DNA topoisomerase 1 (Homo sapiens) (P11387 whole entry): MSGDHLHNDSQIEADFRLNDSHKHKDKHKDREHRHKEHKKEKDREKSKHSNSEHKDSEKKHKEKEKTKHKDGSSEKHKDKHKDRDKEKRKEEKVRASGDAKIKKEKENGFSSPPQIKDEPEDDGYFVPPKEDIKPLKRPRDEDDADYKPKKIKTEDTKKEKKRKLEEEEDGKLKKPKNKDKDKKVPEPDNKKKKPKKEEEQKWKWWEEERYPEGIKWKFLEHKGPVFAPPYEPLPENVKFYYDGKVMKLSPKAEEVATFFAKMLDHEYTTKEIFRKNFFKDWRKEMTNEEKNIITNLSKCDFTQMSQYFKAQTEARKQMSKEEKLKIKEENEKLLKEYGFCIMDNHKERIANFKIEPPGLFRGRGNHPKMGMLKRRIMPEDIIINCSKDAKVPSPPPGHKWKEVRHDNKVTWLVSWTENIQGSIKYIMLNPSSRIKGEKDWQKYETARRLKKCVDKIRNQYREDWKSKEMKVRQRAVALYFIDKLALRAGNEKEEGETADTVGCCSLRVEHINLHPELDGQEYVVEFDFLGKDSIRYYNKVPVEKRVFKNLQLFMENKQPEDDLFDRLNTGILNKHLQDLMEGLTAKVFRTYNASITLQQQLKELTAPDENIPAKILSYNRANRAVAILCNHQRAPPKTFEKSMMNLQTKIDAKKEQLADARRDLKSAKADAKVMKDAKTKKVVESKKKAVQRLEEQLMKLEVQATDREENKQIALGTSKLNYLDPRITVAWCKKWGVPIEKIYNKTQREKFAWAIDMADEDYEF

Compound `COc1ccc2c(c1)[nH]c(=O)c1c3ccccc3cn21` has a GI50 (UACC-62) of 74.1 nM, an LC50 (UACC-62) of 4.37 µM and a TGI (UACC-62; read-out: pTGI (converted)) of 1910 nM. The GI50 (CCRF-CEM) was 20 nM, the CC50 (DU-145) was 4.27 µM and the GI50 (LOX IMVI) was 70.8 nM. The LC50 (50% net cell kill) (LOX IMVI) was 4.47 µM, the TGI (LOX IMVI; read-out: pTGI (converted)) was 1780 nM and the Activity (Tubulin (Sus scrofa)) was “Active”. The GI50 (LoVo) was 130 nM, the GI50 (Malme-3M) was 10 nM and the CC50 (Malme-3M; [12]) was 8.51 µM. It also gave a TGI (Malme-3M; read-out: pTGI (converted)) of 3.39 µM, a GI50 (MCF7 [1]) of 28.2 nM and an LC50 (50% net cell kill) (MCF7 [1]) of 5.5 µM. The TGI (MCF7 [1]; read-out: pTGI (converted)) was 1450 nM, the Activity (Jurkat [2]) was “Dose-dependent effect” and the GI50 (NCI-H522) was 60.3 nM. For the same compound, the CC50 (NCI-H522; [12]) was 10 µM, the TGI (NCI-H522; read-out: pTGI (converted)) was 2290 nM and the Activity (Jurkat [3]) was 0.6%. For the same compound, the Activity [4] was “Active”, the Activity (Jurkat [5]) was 3.4% and the GI50 (ACHN) was 126 nM. For the same compound, the LC50 (50% net cell kill) (ACHN) was 4.37 µM, the TGI (ACHN; read-out: pTGI (converted)) was 1820 nM and the GI50 (SK-MEL-5) was 28.2 nM. For the same compound, the LC50 (SK-MEL-5) was 3.47 µM, the TGI (SK-MEL-5; read-out: pTGI (converted)) was 1170 nM and the RatioGI50 (MCF7 [6]) was 0.9. It also gave a GI50 (M14) of 10 nM, a CC50 (M14; [12]) of 3.63 µM and a TGI (M14; read-out: pTGI (converted)) of 12.9 µM. It also gave a GI50 (HOP-92) of 1000 nM, an LC50 (HOP-92) of 39.8 µM and a TGI (HOP-92; read-out: pTGI (converted)) of 15.8 µM. It also gave an Activity (Jurkat [7]) of 28.8%, a GI50 (786-0) of 41.7 nM and a CC50 (786-0; [12]) of 4.57 µM. It also gave a TGI (786-0; read-out: pTGI (converted)) of 1860 nM, a GI50 (RXF 393) of 20.4 nM and a CC50 (RXF 393; [12]) of over 100 µM. It also gave a TGI (RXF 393; read-out: pTGI (converted)) of 3.16 µM, a GI50 (SN12C) of 57.5 nM and an LC50 (SN12C) of over 100 µM. For the same compound, the TGI (SN12C; read-out: pTGI (converted)) was 2090 nM, the GI50 (NCI-H23) was 42.7 nM and the LC50 (50% net cell kill) (NCI-H23) was over 100 µM. For the same compound, the TGI (NCI-H23; read-out: pTGI (converted)) was 3.39 µM, the Activity (Jurkat [8]) was 53.5% and the GI50 (KM12) was 33.1 nM. The LC50 (50% net cell death) (KM12) was 6.03 µM, the TGI (KM12; read-out: pTGI (converted)) was 1510 nM and the Activity (Jurkat [9]) was 55.2%. For the same compound, the Activity (Jurkat [10]) was 59.2%, the GI50 (SR) was 10 nM and the LC50 (SR) was 75.9 µM. The TGI (SR; read-out: pTGI (converted)) was 2040 nM, the GI50 (SF-295) was 26.9 nM and the CC50 (SF-295; [12]) was 4.17 µM. It also gave a TGI (SF-295; read-out: pTGI (converted)) of 1050 nM, a GI50 (RPMI-8226) of 36.3 nM and a CC50 (RPMI-8226; [12]) of 6.92 µM. It also gave a TGI (RPMI-8226; read-out: pTGI (converted)) of 1410 nM, a GI50 (Hs-578T) of 51.3 nM and a CC50 (Hs-578T; [12]) of over 100 µM. For the same compound, the TGI (Hs-578T; read-out: pTGI (converted)) was 2690 nM, the GI50 (CAKI-1) was 35.5 nM and the LC50 (CAKI-1) was 5.13 µM. For the same compound, the TGI (CAKI-1; read-out: pTGI (converted)) was 2000 nM, the Activity (Jurkat [11]) was 2.2% and the GI50 (BT-549) was 55 nM. It also gave an LC50 (50% net cell kill) (BT-549) of 6.31 µM, a TGI (BT-549; read-out: pTGI (converted)) of 2040 nM and a GI50 (SK-OV-3) of 38.9 nM. For the same compound, the LC50 (50% net cell kill) (SK-OV-3) was 8.51 µM and the TGI (SK-OV-3; read-out: pTGI (converted)) was 1620 nM.
